Measurements as given in PMC7883929 (Molecular Vision, 2021).
“Also recorded” adds a separate entry of the source. Where two headings read alike, the source gives them in different places.

Columns and labels:
hTM-80 cells = assay: Superoxide dismutase activity assay; type: cell-based, human; details: 100 µM, overnight/24 h
normotensive rat eyes = assay: IOP measurement in normotensive Sprague Dawley rats; type: in vivo; details: Travoprost 0.004% single eye drop, 6 h time point only
Outline: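 Adult (10-week) female Sprague Dawley rats, n = 3/group, housed under dim light (90 lux) and dosed under a masked protocol. Each received a single 30 µl topical drop in PBS: saline vehicle, 0.004% travoprost positive control, or test compound. IOP was read by TonoLab rebound tonometry at 0, 3, 6, 24, 48 and 72 h. The contralateral eye served as control. Dosing was repeated three times per rat after 7-day washouts. Rank-sum test, mean ± SEM.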

[1] = cited from earlier work
[2] = test system: laser-induced glaucoma model in monkeys; details: at 6 h, cited from earlier work

With `[NH-]c1c[n+](N2CCOCC2)no1` [SIN-1, Linsidomine] as the molecule, how does the “SOD enzyme level (in words)” value (hTM-80 cells) read?
The value was “did not increase the SOD enzyme; also recorded: did not increase the SOD level”.

For `CC(C)OC(=O)CCC/C=C\C[C@@H]1[C@@H](/C=C/[C@@H](O)COc2cccc(C(F)(F)F)c2)[C@H](O)C[C@@H]1O` [Travoprost], which IOP lowering (normotensive rat eyes) is on record?
The IOP lowering was 14%.

With `CC(C)OC(=O)CCC/C=C\C[C@@H]1[C@@H](CC[C@@H](O)CCc2ccccc2)[C@H](O)C[C@@H]1O` [latanoprost] as the molecule, how does the IOP-lowering ability [1] read?
Its IOP-lowering ability is −7.7 mm/Hg.

With `O=C(CCC/C=C\C[C@@H]1[C@@H](CC[C@@H](O)CCc2ccccc2)[C@H](O)C[C@@H]1O)OCCCCO[N+](=O)[O-]` [LBN, Latanoprostene bunod] as the molecule, how does the IOP-lowering ability [1] read?
Its IOP-lowering ability is −9.0 mm/Hg.

For `CC1(C)CC(N)CC(C)(C)N1[O]` [SA-3, 4-amino TEMPOL], which “SOD enzyme level (in words)” value (hTM-80 cells) is on record?
Its value is “the effect was comparable to that of a standard SOD mimetic SA-3 compound”.

For `O=[N+]([O-])OCC(CO[N+](=O)[O-])O[N+](=O)[O-]` [GTN, glyceryl trinitrate], which IOP lowering ([2]; dose 500 µg) is on record?
Its IOP lowering is 13%.

Which IOP lowering ([2]; dose 150 µg/eye drop) does the source give for `CC1(C)CC(O[N+](=O)[O-])CC(C)(C)N1[O]` [4-nitro-TEMPOL] here?
Its IOP lowering is 20%.
